For 37 compounds, Tension and EC20 results are on record in ChEMBL document CHEMBL1133365, “Synthesis and class III type antiarrhythmic activity of 4-aroyl (and aryl)-l-aralkylpiperazines” (2000).

A value given as a limit tells only on which side of the number the result lay.

The species entered for assay [1] is Mustela putorius furo. The assay can be described thus: Peak isometric tension during the basic stimulus trains (S1) during control and compound induced tension, expressed as percent control. It is filed as functional. In a few lines:
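Same preparation: buffer pH 7.3, 5% CO2/95% O2, 37 °C, timolol 0.1 mM, 3 msec constant-current stimulation. Isometric force was recorded, and peak tension was taken during the basic S1 stimulus trains. Readings were made at steady state, about 15 min after each concentration. The change is expressed as percent of control.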

For assay [2], the species on record is Mustela putorius furo. Nature of the assay: Dose required to produce 20% increase in effective refractory period in male ferret. It is filed as functional. Summed up: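 Isolated tissue in buffer (mM: KCl 4, MgCl2 1.0, NaHCO3 25, KH2PO4 1.2, CaCl2 2, dextrose 11), pH 7.3, gassed 5% CO2/95% O2, 37 °C. Timolol 0.1 mM present. Stimulated with 3 msec constant-current pulses. Duplicate control readings, then each concentration read at steady state (~15 min). EC20 is the mean dose giving a 20% rise in ERP, in μM.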

Take `CS(=O)(=O)Nc1ccc(C(=O)N2CCN(CCOc3ccc(N(S(C)(=O)=O)S(C)(=O)=O)cc3)CC2)cc1`: the Tension in the assay filed under Mustela putorius furo [1] is -14%. The EC20 in the assay listed under Mustela putorius furo [2] turned out to be 25 µM.

As to `Cc1cccc(CCN2CCC(C(=O)c3ccc(NS(C)(=O)=O)cc3)CC2)n1`, in the assay filed under Mustela putorius furo [1], the Tension was 9%. Also, in the assay filed under Mustela putorius furo [2], the 20% effect concentration (EC20) was 0.02 µM.

Regarding `O=C(c1ccc([N+](=O)[O-])cc1)N1CCN(CCOc2ccc([N+](=O)[O-])cc2)CC1`, in the assay listed under Mustela putorius furo [1], the Tension came to 0%. For the same compound, the concentration for an effect of 20% (EC20) in the assay listed under Mustela putorius furo [2] amounted to 0.06 µM.

As to `CS(=O)(=O)Nc1ccc(OCCN2CCN(C(=O)c3ccc(NS(C)(=O)=O)cc3)CC2)cc1`, the Tension in the assay filed under Mustela putorius furo [1] was -13%. This compound also gave an EC20 in the assay filed under Mustela putorius furo [2] of 15 µM.

For `Nc1ccc(CCN2CCN(c3ccc(N)cc3)CC2)cc1`, in the assay filed under Mustela putorius furo [1], the Tension was -53%. Further, in the assay listed under Mustela putorius furo [2], the EC20 was greater than 100 µM.

Consider `O=C(c1ccc([N+](=O)[O-])cc1)N1CCN(CCc2ccc([N+](=O)[O-])cc2)CC1`, for which the Tension in the assay listed under Mustela putorius furo [1] is -3%. This compound displayed an EC20 in the assay filed under Mustela putorius furo [2] of 0.003 µM.

As to `O=C(c1ccc([N+](=O)[O-])cc1)N1CCN(C(=O)c2ccc([N+](=O)[O-])cc2)CC1`, the Tension in the assay listed under Mustela putorius furo [1] is -6%. The compound also showed a concentration for an effect of 20% (EC20) in the assay filed under Mustela putorius furo [2] of 7 µM.

Consider `O=C(c1ccc([N+](=O)[O-])cc1)N1CCN(Cc2ccc([N+](=O)[O-])cc2)CC1`, for which the Tension in the assay filed under Mustela putorius furo [1] is on record as -44%. The compound further yielded an EC20 in the assay filed under Mustela putorius furo [2] of 3.5 µM.

For the compound `O=C(c1ccccc1)N1CCN(CCc2ccc([N+](=O)[O-])cc2)CC1`, the Tension in the assay filed under Mustela putorius furo [1] is listed as -7%. Besides, the EC20 in the assay filed under Mustela putorius furo [2] was 0.14 µM.

With `O=[N+]([O-])c1ccc(CCN2CCN(S(=O)(=O)c3ccc([N+](=O)[O-])cc3)CC2)cc1`, the Tension in the assay listed under Mustela putorius furo [1] is on record as -24%. The same compound came in with an EC20 in the assay filed under Mustela putorius furo [2] of 1 µM.

In the case of `O=C(c1ccncc1)N1CCN(CCc2ccc([N+](=O)[O-])cc2)CC1`, the Tension in the assay listed under Mustela putorius furo [1] is 19%. For the same compound, the EC20 in the assay filed under Mustela putorius furo [2] stood at 1 µM.

For the compound `O=C(c1ccc(Cl)cc1)C1CCN(CCc2ccc([N+](=O)[O-])cc2)CC1`, the Tension in the assay listed under Mustela putorius furo [1] was -4%. The compound also registered an EC20 in the assay listed under Mustela putorius furo [2] of 0.3 µM.

As to `O=[N+]([O-])c1ccc(CCN2CCN(c3ccc([N+](=O)[O-])cc3)CC2)cc1`, in the assay filed under Mustela putorius furo [1], the Tension was found to be 5%. Further, the EC20 in the assay filed under Mustela putorius furo [2] was 0.03 µM.

For the compound `CS(=O)(=O)Nc1ccc(CCN2CCN(C(=O)c3ccc(NS(C)(=O)=O)cc3)CC2)cc1`, the Tension in the assay filed under Mustela putorius furo [1] was determined as 1%. The concentration for an effect of 20% (EC20) in the assay filed under Mustela putorius furo [2] worked out at 2 µM.

For `O=C(CN1CCN(C(=O)c2ccc([N+](=O)[O-])cc2)CC1)Nc1ccc([N+](=O)[O-])cc1`, the Tension in the assay filed under Mustela putorius furo [1] is on record as 5%. Also, in the assay listed under Mustela putorius furo [2], the 20% effect concentration (EC20) is 0.035 µM.

`O=[N+]([O-])c1ccc(OCCN2CCN(c3ccc([N+](=O)[O-])cc3)CC2)cc1`: the Tension in the assay filed under Mustela putorius furo [1] is -27%. Also, the EC20 in the assay filed under Mustela putorius furo [2] was 0.35 µM.

Turning to `O=C(c1ccc([N+](=O)[O-])o1)N1CCN(CCc2ccc([N+](=O)[O-])cc2)CC1`, in the assay listed under Mustela putorius furo [1], the Tension was -2%. This compound gave a 20% effect concentration (EC20) in the assay filed under Mustela putorius furo [2] of 0.14 µM.

Consider `O=[N+]([O-])c1ccc(CCN2CCN(c3ccc([N+](=O)[O-])cn3)CC2)cc1`, for which the Tension in the assay listed under Mustela putorius furo [1] is on record as -21%. This compound also had an EC20 in the assay filed under Mustela putorius furo [2] of 1.3 µM.

Turning to `O=C(c1ccc([N+](=O)[O-])cc1)N1CCN(CCc2ccccc2)CC1`, the Tension in the assay listed under Mustela putorius furo [1] was -8%. The compound further showed an EC20 in the assay listed under Mustela putorius furo [2] of 0.16 µM.

Turning to `Nc1ccc(OCCN2CCN(c3ccc(N)cc3)CC2)cc1`, in the assay listed under Mustela putorius furo [1], the Tension is -43%. Also, in the assay filed under Mustela putorius furo [2], the EC20 was greater than 100 µM.

For `CS(=O)(=O)Nc1ccc(CCN2CCN(C(=O)c3ccc([N+](=O)[O-])cc3)CC2)cc1`, in the assay listed under Mustela putorius furo [1], the Tension is listed as 13%. The compound also gave an EC20 in the assay listed under Mustela putorius furo [2] of 0.16 µM.

On to `Nc1ccc(CCN2CCN(c3ccncc3)CC2)cc1`, for which, in the assay filed under Mustela putorius furo [1], the Tension is reported as 9%. Further, the EC20 in the assay filed under Mustela putorius furo [2] turned out to be 15 µM.

On to `CS(=O)(=O)Nc1ccc(C(=O)N2CCN(CCc3ccc([N+](=O)[O-])cc3)CC2)cc1`, for which the Tension in the assay listed under Mustela putorius furo [1] worked out at 1%. This compound also returned an EC20 in the assay filed under Mustela putorius furo [2] of 0.06 µM.

Turning to `Nc1ccc(CCN2CCN(C(=O)c3ccc([N+](=O)[O-])cc3)CC2)cc1`, the Tension in the assay listed under Mustela putorius furo [1] is -14%. Besides, the EC20 in the assay filed under Mustela putorius furo [2] was 1.4 µM.

With `CS(=O)(=O)Nc1ccc(CCN2CCN(c3ccncc3)CC2)cc1`, the Tension in the assay filed under Mustela putorius furo [1] worked out at 2%. The same compound returned a concentration for an effect of 20% (EC20) in the assay filed under Mustela putorius furo [2] of 0.22 µM.

Turning to `CC(C)NCC(O)c1ccc(NS(C)(=O)=O)cc1` (centres undefined) [SOTALOL], the Tension in the assay filed under Mustela putorius furo [1] is listed as -13%. The compound also gave an EC20 in the assay filed under Mustela putorius furo [2] of 3.5 µM.

Regarding `O=[N+]([O-])c1ccc(CCN2CCC(c3ccc([N+](=O)[O-])cc3)CC2)cc1`, the Tension in the assay listed under Mustela putorius furo [1] was determined as 0%. This compound also gave an EC20 in the assay filed under Mustela putorius furo [2] of 0.3 µM.

For the compound `Nc1ccc(CCN2CCC(c3ccc(N)cc3)CC2)cc1`, the Tension in the assay listed under Mustela putorius furo [1] amounted to 15%. For the same compound, the EC20 in the assay filed under Mustela putorius furo [2] was found to be 2 µM.

`O=[N+]([O-])c1ccc(CCN2CCN(c3ccncc3)CC2)cc1`: in the assay filed under Mustela putorius furo [1], the Tension is recorded as 8%. Moreover, the concentration for an effect of 20% (EC20) in the assay listed under Mustela putorius furo [2] worked out at 0.03 µM.

Turning to `O=[N+]([O-])c1ccc(N2CCN(CCc3ccccc3)CC2)cc1`, the Tension in the assay filed under Mustela putorius furo [1] is -6%. Further, the concentration for an effect of 20% (EC20) in the assay listed under Mustela putorius furo [2] came to 0.5 µM.

As to `O=[N+]([O-])c1ccc(CCN2CCN(c3ccccc3)CC2)cc1`, in the assay filed under Mustela putorius furo [1], the Tension amounted to 10%. The compound further displayed a concentration for an effect of 20% (EC20) in the assay listed under Mustela putorius furo [2] of 0.8 µM.

In the case of `CS(=O)(=O)Nc1ccc(C(=O)N2CCN(CCc3ccccc3)CC2)cc1`, the Tension in the assay filed under Mustela putorius furo [1] is recorded as 5%. The compound also registered a concentration for an effect of 20% (EC20) in the assay listed under Mustela putorius furo [2] of 0.68 µM.

Regarding `O=C(c1ccc([N+](=O)[O-])cc1)N1CCN(CCc2ccc([N+](=O)[O-])s2)CC1`, the Tension in the assay filed under Mustela putorius furo [1] was -17%. This compound registered an EC20 in the assay listed under Mustela putorius furo [2] of 0.01 µM.

With `O=C(c1ccc([N+](=O)[O-])s1)N1CCN(CCc2ccc([N+](=O)[O-])cc2)CC1`, the Tension in the assay listed under Mustela putorius furo [1] was found to be 0%. In addition, the 20% effect concentration (EC20) in the assay listed under Mustela putorius furo [2] stood at 0.012 µM.

For the compound `O=C(c1ccc([N+](=O)[O-])cc1)N1CCNCC1`, the Tension in the assay filed under Mustela putorius furo [1] is on record as -33%. Moreover, in the assay listed under Mustela putorius furo [2], the concentration for an effect of 20% (EC20) is 20 µM.

Take `O=C(c1cccc([N+](=O)[O-])c1)N1CCN(CCc2ccc([N+](=O)[O-])cc2)CC1`: the Tension in the assay listed under Mustela putorius furo [1] was -7%. Besides, the EC20 in the assay filed under Mustela putorius furo [2] amounted to 0.27 µM.

With `CN(CCOc1ccc(NS(C)(=O)=O)cc1)CCc1ccc(NS(C)(=O)=O)cc1` [DOFETILIDE], in the assay listed under Mustela putorius furo [1], the Tension turned out to be 5%. In the assay filed under Mustela putorius furo [2], this compound yielded an EC20 of 0.015 µM.

A word on the EC20: it is the concentration at which the effect reaches the 20% level. Low readings indicate an effect from little substance, high ones a need for much substance.
